Screening data: PubChem, several laboratories
Mot1-301 SUMO: blocks SUMOylation pathway, rescuing yeast Mot1-301 growth. S. cerevisiae Mot1-301 growth rescue, ATP luminescence, 38.5C; percent above DMSO median, 100 means doubled. growth rescue, % at 18.8 µM. hit rate 1% among 320,000. AID 2716;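 active means every valid replicate shows activation above 250% relative to neutral control wells; inactive means the rest, any valid replicate at or below 250%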
Cardiac RTF inh: cardiac RTF calcium desensitization | IANBD-labeled cardiac RTF, Ca2+ fluorescence | inhibition, % at 7.15 µM | hit rate 0.12% among 340,000;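 active means inhibition above the mean inhibition of all tested compounds plus 3 SD, cut at about 17% in these data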;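 further: assay run at fixed EC70 calcium of 1.6 mM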
RTF Ca sens act: increases calcium sensitivity of human cardiac regulated thin filaments; P19429+P45379; IANBD-labeled TnC RTF fluorescence at EC20 calcium; 0% EC20 calcium, 100% full calcium; activation, % at 7.2 µM; hit rate 0.24% among 340,000;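 active means activation above the mean over all tested compounds plus 3 SD, cut at about 30% in these data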;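 further: rise in fluorescence read as greater calcium sensitivity of cardiac thin filaments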
Efflux pump mplx: antifungal efflux pump inhibition, Nile Red retention; S. cerevisiae Candida pump triplex; inhibition, % at 10 µM; hit rate 0.44% among 330,000; AID 485275;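 active means plate passing quality check with inhibition over a set limit, or well fluorescence over plate mean plus 4 SD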;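 further: Nile Red retained in pooled yeast measured as flow cytometry median fluorescence; higher means more Nile Red kept so more efflux inhibition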
UCH37 DUB inh: inhibitors of human deubiquitinating enzyme UCH37; hit rate 0.33% among 330,000; purified proteasome/UCH37, Ub-AMC cleavage fluorescence; inhibition, % (concentration not given with the values); Q9Y5K5;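 active means mean inhibition over replicate wells above about 20%, limit read from the data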
Target sequence (Q9Y5K5 whole entry, looked up): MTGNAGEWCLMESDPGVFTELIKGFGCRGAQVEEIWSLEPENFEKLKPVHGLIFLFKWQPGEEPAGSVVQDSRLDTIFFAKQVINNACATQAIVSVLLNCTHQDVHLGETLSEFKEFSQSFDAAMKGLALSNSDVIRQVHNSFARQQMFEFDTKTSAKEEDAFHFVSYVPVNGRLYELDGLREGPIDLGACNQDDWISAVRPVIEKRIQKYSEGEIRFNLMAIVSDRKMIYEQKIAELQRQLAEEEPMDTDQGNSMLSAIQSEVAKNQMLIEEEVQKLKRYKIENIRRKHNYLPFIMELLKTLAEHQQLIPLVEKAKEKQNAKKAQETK
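Schedule: 30 min plus 25 min, room temperature / Material: human UCH37 within purified proteasomes / Technique: AMC fluorescence intensity at 355/460 nm / Buffer or medium: pH 7.4 Tris-HCl (50 mM) with ovalbumin, ATP-MgCl2, DTT / Controls: wells without proteasome as full block, compound-free enzyme plus substrate as uninhibited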
ARNT-TACC3 inh: disruptors of human ARNT/TACC3 interaction; AlphaScreen His-ARNT PAS-B/GST-TACC3 binding, luminescence; TACC3 fragment carries E629A point mutation; Q9Y6A5; inhibition, % at 9.99 µM; hit rate 0.66% among 390,000;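 active means mean inhibition of replicates at least 50% and at least half of replicates each reaching 50%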
Large screens that a line does not name were inactive. Compounds with a hit are over-represented: about 2.1% of the library has one in this group of screens.

CCc1ccc(NC(=O)CON=C(C)c2cc3ccccc3o2)cc1	none (no result: Mot1-301 SUMO, Cardiac RTF inh, RTF Ca sens act, Efflux pump mplx, ARNT-TACC3 inh)
C[C@H](NC(=O)c1ccccc1)C(=O)Nc1nc(-c2ccccn2)cs1	ARNT-TACC3 inh 64
O=c1[nH][nH]c(C(F)(F)F)c1C=Nc1ccccc1	none
O=C(O)CSc1cc(NS(=O)(=O)c2ccc(Br)cc2)c2ccccc2c1O	ARNT-TACC3 inh 97.2 (no result: UCH37 DUB inh)
Cc1cc(OC(=O)c2cccs2)ccc1C(C)C	none
Cc1ccc(Nc2c(-c3ccc(N(C)C)cc3)nc3ncccn23)cc1	Mot1-301 SUMO 328
Cc1nnc2sc(SCC(=O)Nc3cccc(Cl)c3)nn2c1=O	ARNT-TACC3 inh 65
O=C(COc1ccc(F)cc1Cl)Nc1nc(-c2ccccn2)cs1	ARNT-TACC3 inh 48 (no result: UCH37 DUB inh)
C=CC[C@@H](CC(=O)NCCO)C(=O)N[C@@H](COC(=O)[C@@H](CC=C)CC(=O)OC(C)(C)C)Cc1c[nH]c2ccccc12	UCH37 DUB inh 23
COc1cccc2cc(C(N)=O)c(=NNC(=O)COc3ccc(Cl)cc3)oc12	none (no result: Mot1-301 SUMO, Cardiac RTF inh, RTF Ca sens act, Efflux pump mplx, ARNT-TACC3 inh)
CCC(=NCc1ccco1)c1c(C(F)(F)F)[nH]n(-c2nc3ccccc3s2)c1=O	none
CC(=O)Nc1ccc(N=Cc2nc(-c3ccc(C)cc3)oc2O)cc1	RTF Ca sens act 38 (no result: Mot1-301 SUMO)
O=C(CSc1ccc2nnc(-c3ccccn3)n2n1)N1CCN(c2ccccc2)CC1	ARNT-TACC3 inh 67
Cc1nc2ccc(S(=O)(=O)NC(C(=O)NCc3ccco3)C(C)C)cc2s1 (stereo not drawn)	Mot1-301 SUMO 357
CCC(=O)NC(=S)NNC(=O)c1ccc(O)cc1	ARNT-TACC3 inh 75
CCOc1ccc(S(=O)(=O)N=C(c2ccccc2)N(C)C)cc1	none (no result: Mot1-301 SUMO, Cardiac RTF inh, RTF Ca sens act, Efflux pump mplx, ARNT-TACC3 inh)
O=C(COC(=O)/C=C/c1cccc(F)c1)Nc1ccc(Cl)cn1	none
Cc1cc(C(=O)NNC(=S)NC(=O)/C=C/c2ccccc2Cl)n[nH]1	ARNT-TACC3 inh 62
CC(C)(C)c1nnc(NN=Cc2cc(Br)ccc2O)n(N)c1=O	none (no result: Mot1-301 SUMO, Cardiac RTF inh, RTF Ca sens act, Efflux pump mplx, ARNT-TACC3 inh)
COc1ccc(/C=C(/C(=O)c2ccc(Cl)cc2Cl)n2cncn2)cc1	none (no result: Mot1-301 SUMO, ARNT-TACC3 inh)
CC(C)CC(NC(=O)c1ccccc1NC(=O)c1ccccc1)C(=O)O (stereo not drawn)	none (no result: ARNT-TACC3 inh)
CC[C@@]1(O)C(=O)OCc2c1cc1n(c2=O)Cc2cc3c(CN(C)C)c(O)ccc3nc2-1	RTF Ca sens act 221.5
CC[C@@]1(O)C(=O)OCc2c1cc1n(c2=O)Cc2cc3c(N)cccc3nc2-1	none
C/C(=N\Nc1ccccc1)c1c(O)cc(C)oc1=O	Mot1-301 SUMO 324 (no result: UCH37 DUB inh)
CCC(C)[C@H](NC(=O)Nc1ccc(S(N)(=O)=O)cc1)C(=O)O (stereo partly drawn)	none
COc1ccc(C(C)=NNC(=O)c2ccncc2)cc1[N+](=O)[O-]	none (no result: Mot1-301 SUMO, Cardiac RTF inh, RTF Ca sens act, Efflux pump mplx, ARNT-TACC3 inh)
Cn1c2c(c(=O)n(C)c1=O)C(C(F)(F)F)(C(F)(F)F)N=C(CCC1CCCCC1)N2	RTF Ca sens act 45
COc1ccc(C=NNC(=O)c2ccccc2Br)cc1COc1ccccc1	none (no result: Mot1-301 SUMO, Cardiac RTF inh, RTF Ca sens act, Efflux pump mplx, ARNT-TACC3 inh)
Cc1occc1C(=O)NN=CC1=C(N2CCOCC2)/C(=C\c2ccc(Cl)cc2)CC1	none (no result: Mot1-301 SUMO, Cardiac RTF inh, RTF Ca sens act, Efflux pump mplx, ARNT-TACC3 inh)
CCCCN=C1NC(=O)C(CC(=O)Nc2ccc(Cl)cc2)S1 (stereo not drawn)	Mot1-301 SUMO 306
Cc1[nH]n(-c2ccc(Br)cc2)c(=O)c1/C=N/NC(=O)c1ccccc1	none (no result: UCH37 DUB inh)
COc1cccc(NC(=O)CSc2nn3c(=O)c(C)nnc3s2)c1	ARNT-TACC3 inh 67
O=C(/C=C/c1ccc(S(=O)(=O)N2CCOCC2)cc1)NCc1ccc(Cl)cc1	ARNT-TACC3 inh 14
Brc1ccc(-c2cnnc(N3CCCC3)n2)cc1	RTF Ca sens act 79
COc1cnc(-c2ccccn2)nc1N(C)C	ARNT-TACC3 inh 74
Cc1ccc(S(=O)(=O)N(C)Cc2ccc(C(=O)NN=C3CC(=O)CC(C)(C)C3)cc2)cc1	none (no result: Mot1-301 SUMO, Cardiac RTF inh, RTF Ca sens act, Efflux pump mplx, ARNT-TACC3 inh)
O=C(Nc1ccccc1N1CCCC1)c1cc2ccccc2o1	none (no result: ARNT-TACC3 inh)
COc1ccc2nc(C=NNC(=O)CCCCCNC(=O)OC(C)(C)C)ccc2c1	none (no result: Mot1-301 SUMO, Cardiac RTF inh, RTF Ca sens act, Efflux pump mplx, ARNT-TACC3 inh)
O=C(CN(Cc1ccccc1Cl)S(=O)(=O)c1ccc(Cl)cc1)NN=Cc1ccc(C(=O)O)cc1	none (no result: Mot1-301 SUMO, Cardiac RTF inh, RTF Ca sens act, Efflux pump mplx, ARNT-TACC3 inh)
COc1ccc(O)c(C=NNc2nc(Nc3ccccc3)nc(-n3nc(C)cc3C)n2)c1	none (no result: Mot1-301 SUMO, Cardiac RTF inh, RTF Ca sens act, Efflux pump mplx, ARNT-TACC3 inh)
COc1cccc(NC(=O)CSc2nc(C)cs2)c1	none
CN(C)c1ccc(N=Cc2nc(-c3ccccc3)oc2O)cc1	RTF Ca sens act 45
CC(C)Oc1ccc(-c2nn(-c3ccccc3)cc2/C=c2\sc3ncnn3c2=O)cc1	Efflux pump mplx 0.9 (no result: Cardiac RTF inh, RTF Ca sens act, UCH37 DUB inh, ARNT-TACC3 inh)
Nc1cc(Cl)ccc1N1CCCC1	none (no result: Mot1-301 SUMO)
